Test results: ChEMBL document CHEMBL1141248, “Filiasparosides A-D, cytotoxic steroidal saponins from the roots of Asparagus filicinus” (J Nat Prod, 2007)
In brackets after ≈: the same amount, converted by molar mass.

How the values were obtained:
[1] = test system: A549; test: Cytotoxicity against human A549 cells after 2 days; type: functional, cell-based; conditions: A549, 48 h
In short: (§1)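 Growth inhibition under continuous exposure for 2 days. Stock solutions were made in DMSO and kept at -70 °C, then diluted into culture medium to a final DMSO of ≤1% (v/v). EC50 was taken as the concentration giving 50% growth inhibition.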

[2] = test system: MCF7; test: Cytotoxicity against human MCF7 cells after 2 days; type: functional, cell-based; conditions: MCF7, 48 h; in short: as §1

Structure (SMILES)	EC50 [1] [µg/mL]	EC50 [2] [µg/mL]
C[C@H]1CC[C@@]2(OC1)O[C@H]1C[C@H]3[C@@H]4CC[C@@H]5C[C@@H](O[C@@H]6O[C@H](CO)[C@@H](O[C@@H]7O[C@@H](C)[C@H](O)[C@@H](O)[C@H]7O)[C@H](O)[C@H]6O[C@H]6OC[C@H](O)[C@@H](O)[C@@H]6O)CC[C@]5(C)[C@H]4CC[C@]3(C)[C@H]1[C@@H]2C	2.3 (≈ 2.68 µM)	3 (≈ 3.5 µM)
C[C@H]1CC[C@@]2(OC1)O[C@H]1C[C@H]3[C@@H]4CC[C@@H]5C[C@@H](O[C@@H]6O[C@H](CO)[C@@H](O[C@@H]7OC[C@@H](O)[C@H](O)[C@H]7O)[C@H](O)[C@H]6O)CC[C@]5(C)[C@H]4CC[C@]3(C)[C@H]1[C@@H]2C [ASPAFILIOSIDE A]	9.4 (≈ 13.2 µM)	> 20
COc1cc([C@@H]2c3cc4c(cc3[C@@H](O[C@@H]3O[C@@H]5CO[C@@H](C)O[C@H]5[C@H](O)[C@H]3O)[C@H]3COC(=O)[C@H]23)OCO4)cc(OC)c1O [ETOPOSIDE]	0.8 (≈ 1.36 µM)	2.8 (≈ 4.76 µM)
C[C@@H]1CC[C@@]2(OC1)O[C@H]1C[C@H]3[C@@H]4CC[C@H]5C[C@@H](O[C@@H]6O[C@H](CO[C@@H]7OC[C@H](O)[C@H](O)[C@H]7O)[C@@H](O[C@@H]7OC[C@@H](O)[C@H](O)[C@H]7O)[C@H](O)[C@H]6O)CC[C@]5(C)[C@H]4CC(=O)[C@]3(C)[C@H]1[C@@H]2C [FILIASPAROSIDE A]	13.3 (≈ 15.5 µM)	11.2 (≈ 13.1 µM)
C[C@@H]1CC[C@@]2(OC1)O[C@H]1C[C@H]3[C@@H]4CC[C@H]5C[C@@H](O[C@@H]6O[C@H](CO[C@@H]7OC[C@H](O)[C@H](O)[C@H]7O)[C@@H](O)[C@H](O)[C@H]6O)CC[C@]5(C)[C@H]4CC(=O)[C@]3(C)[C@H]1[C@@H]2C [FILIASPAROSIDE B]	16.4 (≈ 22.6 µM)	16.8 (≈ 23.2 µM)
C[C@H]1CC[C@@]2(OC1)O[C@H]1C[C@H]3[C@@H]4CC[C@@H]5C[C@@H](O[C@@H]6O[C@H](CO[C@@H]7OC[C@H](O)[C@H](O)[C@H]7O)[C@@H](O)[C@H](O)[C@H]6O)CC[C@]5(C)[C@H]4CC[C@]3(C)[C@H]1[C@@H]2C [FILIASPAROSIDE D]	2.4 (≈ 3.38 µM)	10.3 (≈ 14.5 µM)
